# Data from ChEMBL document CHEMBL2385053, “Novel isoquinoline derivatives as antimicrobial agents” (2013).
# Legend:
# Staphylococcus aureus = assay: Bactericidal activity against Staphylococcus aureus CECT 86 at 0.2 mg/disk after 24 hrs by paper disk-agar diffusion method; type: functional
# In short: (§1)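 Each bacterial strain was taken from a 24-h culture on solid medium, reactivated in Nutrient Broth, and grown a further 24 h at 28 or 37 °C depending on the strain. 1 mL of suspension was mixed with 15 mL Plate Count Agar. Four 0.5 cm paper disks (0.2 mg/disk) were placed on the set agar. Controls were vehicle-only disks and tetracycline. Plates were incubated 24 h, dark, 28 or 37 °C. The inhibition zone was read in mm as the mean ± SE of three independent experiments.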
# [1] = system: Pectobacterium carotovorum; assay: Bactericidal activity against Erwinia carotovora CECT 225 at 0.2 mg/disk after 24 hrs by paper disk-agar diffusion method; type: functional; in short: as §1
# Enterococcus faecalis = assay: Bactericidal activity against Enterococcus faecalis CECT 481 at 0.2 mg/disk after 24 hrs by paper disk-agar diffusion method; type: functional; in short: as §1
# Bacillus cereus = assay: Bactericidal activity against Bacillus cereus CECT 148 at 0.2 mg/disk after 24 hrs by paper disk-agar diffusion method; type: functional; in short: as §1
# Salmonella typhi [2] = assay: Bactericidal activity against Salmonella typhi CECT 409 at 0.2 mg/disk after 24 hrs by paper disk-agar diffusion method; type: functional, Salmonella enterica subsp. enterica serovar Typhi
# In short: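 Paper disk-agar diffusion, run in triplicate. 24-h culture reactivated in nutrient broth and grown a further 24 h at 28 or 37 °C by species. 1 mL suspension mixed into 15 mL plate count agar. Four 0.5 cm disks placed per plate, incubated 24 h in the dark. Inhibition zone (mm) reported as mean ± SE of three independent experiments; vehicle disks as negative control.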
# Geotrichum candidum = assay: Fungicidal activity against Geotrichum candidum CCM 245 at 0.2 mg/disk after 72 hrs by paper disk-agar diffusion method; type: functional
# In short: (§2)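 Fungi were grown on potato dextrose agar (PDA) for 7 days at 28 °C. Conidia were suspended to ~10⁶/mL in 0.05% Tween 80 in sterile water, and 1 mL was mixed into 15 mL PDA. Four 0.5 cm paper disks (0.2 mg/disk) were placed on the set agar. Controls were vehicle-only disks and benomyl at species-dependent doses. The inhibition zone was read in mm at 72 h as the mean ± SE of three independent experiments.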
# Escherichia coli [3] = assay: Bactericidal activity against Escherichia coli CECT 405 at 0.2 mg/disk after 24 hrs by paper disk-agar diffusion method; type: functional; in short: as §1
# [4] = system: Phytophthora citrophthora; assay: Fungicidal activity against Phytophthora citrophthora CECT 2353 at 0.2 mg/disk after 72 hrs by paper disk-agar diffusion method; type: functional; in short: as §2
# Fusarium culmorum = assay: Fungicidal activity against Fusarium culmorum CCM 172 at 0.2 mg/disk after 72 hrs by paper disk-agar diffusion method; type: functional; in short: as §2
# Trichoderma viride = assay: Fungicidal activity against Trichoderma viride CECT 2423 at 0.2 mg/disk after 72 hrs by paper disk-agar diffusion method; type: functional; in short: as §2
# Escherichia coli [5] = assay: Bactericidal activity against Escherichia coli CECT 100 at 0.2 mg/disk after 24 hrs by paper disk-agar diffusion method; type: functional; in short: as §1
# Aspergillus parasiticus = assay: Fungicidal activity against Aspergillus parasiticus CECT 2681 at 0.2 mg/disk after 72 hrs by paper disk-agar diffusion method; type: functional; in short: as §2
# Salmonella typhi [6] = assay: Bactericidal activity against Salmonella typhi CECT 409 at 0.2 mg/disk after 24 hrs by paper disk-agar diffusion method relative to control; type: functional, Salmonella enterica subsp. enterica serovar Typhi
# Escherichia coli [7] = assay: Bactericidal activity against Escherichia coli CECT 405 at 0.2 mg/disk after 24 hrs by paper disk-agar diffusion method relative to control; type: functional
# Escherichia coli [8] = assay: Bactericidal activity against Escherichia coli CECT 100 at 0.2 mg/disk after 24 hrs by paper disk-agar diffusion method relative to control; type: functional
SMILES,inhibition zone (IZ) (Staphylococcus aureus) [mm],inhibition zone (IZ) [1] [mm],inhibition zone (IZ) (Enterococcus faecalis) [mm],inhibition zone (IZ) (Bacillus cereus) [mm],inhibition zone (IZ) (Salmonella typhi [2]) [mm],inhibition zone (IZ) (Geotrichum candidum) [mm],inhibition zone (IZ) (Escherichia coli [3]) [mm],inhibition zone (IZ) [4] [mm],inhibition zone (IZ) (Fusarium culmorum) [mm],inhibition zone (IZ) (Trichoderma viride) [mm],inhibition zone (IZ) (Escherichia coli [5]) [mm],inhibition zone (IZ) (Aspergillus parasiticus) [mm],Activity (Salmonella typhi [6]) [%],Activity (Escherichia coli [7]) [%],Activity (Escherichia coli [8]) [%]
COc1ccc(CCC(=O)OCCCCCC2c3cc(OC)c(OC)cc3CCN2C)cc1 (centres undefined),7.83,11.33,7,8.5,8,5.75,7.33,0,6.5,6,7,0,–,–,–
CCCCC1c2cc(OC)c(OC)cc2CCN1C (centres undefined),6,6,7,6,6.25,0,6,0,5.5,0,0,0,–,–,–
COc1cc2c(cc1OC)C(CCCCCOC(=O)c1ccc(F)cc1)N(C)CC2 (centres undefined),13.67,13.5,13.67,13,14.83,7,13.67,0,8,7,14,0,61,–,–
COc1cc2c(cc1OC)C(CCCCCOC(=O)c1ccccc1)N(C)CC2 (centres undefined),10.67,12.17,9.83,10.83,9.67,6.75,9.83,0,7,7.25,11,0,–,–,–
COc1cc2c(cc1OC)C(CCCCCOC(=O)NCCc1ccc(F)cc1)N(C)CC2 (centres undefined),15.33,11.67,15,11.33,14.83,7.67,16,0,0,0,11.33,0,61,62,–
COC(=O)CCCCC1c2cc(OC)c(OC)cc2CCN1C (centres undefined),5.5,0,0,6.33,0,–,0,–,–,–,5.83,–,–,–,–
COc1cc2c(cc1OC)C(CCCCCOC(=O)CCc1ccc(Cl)cc1)N(C)CC2 (centres undefined),8.67,11,8.33,11,8.17,8.5,9.17,8.5,9.5,9,8.67,0,–,–,–
COc1ccc(C(=O)OCCCCCC2c3cc(OC)c(OC)cc3CCN2C)cc1 (centres undefined),11.33,10.33,11.33,10.33,–,7.33,11.33,0,5.5,5.5,10.83,0,–,–,–
COc1cc2c(cc1OC)C(CCCCCOC(=O)NCCc1ccccc1)N(C)CC2 (centres undefined),14,11,13.67,10.17,13.5,7.67,14,0,0,0,10.67,0,–,–,–
COc1cc2c(cc1OC)C(CCCCCOC(=O)c1ccc(Cl)cc1)N(C)CC2 (centres undefined),12.67,12.67,11.67,13,–,12.33,11.5,10.33,6.67,9,13.67,0,–,–,–
COc1cc2c(cc1OC)C(CCCCCOC(=O)Nc1ccc(Cl)cc1)N(C)CC2 (centres undefined),17.33,12.5,18,14.33,16.33,10.33,17.33,0,7.33,8.67,13.17,0,67,68,–
COc1cc2c(cc1OC)C(CCCCCOC(=O)CCc1ccccc1)N(C)CC2 (centres undefined),9.67,10.67,8.67,10.33,–,7.83,8.67,6.67,6.33,8,11.33,0,–,–,–
CCCCC1=[N+](C)CCc2cc(OC)c(OC)cc21,7,7,7,7,6.75,–,7,–,–,–,0,–,–,–,–
COc1cc2c(cc1OC)C(CCCCCOC(=O)NCCc1ccc(Cl)cc1)N(C)CC2 (centres undefined),16.33,18.33,17,14.67,–,10,17.67,6.25,15,7,12.33,0,75,75,–
COc1cc2c(cc1OC)C(CCCCCO)N(C)CC2 (centres undefined),10.67,8,10.33,0,12.33,–,11.33,–,–,–,16,–,–,–,62
COC(=O)CCCCC1=[N+](C)CCc2cc(OC)c(OC)cc21,0,5.5,0,6.33,0,–,0,–,–,–,0,–,–,–,–
COc1ccc(CCNC(=O)OCCCCCC2c3cc(OC)c(OC)cc3CCN2C)cc1 (centres undefined),9,17,11,12,–,7,13.33,0,0,0,10.67,0,–,–,–
CN(C)[C@@H]1C(O)=C(C(N)=O)C(=O)[C@@]2(O)C(O)=C3C(=O)c4c(O)cccc4[C@@](C)(O)[C@H]3C[C@@H]12 [TETRACYCLINE],27,34.67,31.17,23.33,24.33,–,25.67,–,–,–,25.67,–,–,–,–
